SR-BI uptake up = activators of SR-BI mediated HDL lipid uptake | CHO ldlA[mSR-BI] cells, DiI-HDL uptake fluorescence, 3 h; 100 = double the neutral-control signal | activation, % at 12.5 µM | 320,000 compounds, 0.096% hits;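 active means mean replicate activation of at least 60% and every replicate at or above 60%; inconclusive means mean or all-replicate condition met, but not both; inactive means mean below 60% and not all replicates reaching 60%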;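 further: 0% = median plate neutral-control signal and 100% = twice that signal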
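material = CHO ldlA[mSR-BI] cells | medium = Ham's F12 with 0.5% BSA, HEPES 25 mM, pH 7.4 | reagent = fluorescent DiI-HDL, 10 µg/mL final | compound dosing = single-point compound dose | incubation = 3 h, 37 °C | measured by = bottom-read fluorescence, 550/595 nm | measure = HDL uptake via cellular fluorescence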
Vif imaging = HIV Vif inhibition. HEK293T cells, Vif self-association by quenched fluorescence, imaging, 24 h. inhibition, % at 7.49 µM. 340,000 compounds, 0.35% hits; in the data active means inhibition above about 50%, passing the limit was not always enough; inconclusive means no clear call, values can overlap the other calls; inactive means below about 31%
PKA-R1A act = activators of PKA-R1A complex; PKA-R1A dissociation, Cy5-IP20 fluorescence polarization; scaled: DMSO 0%, 113 µM cGMP 100%; activation, % at 11.4 µM; 340,000 compounds, 0.083% hits; AID 504707;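 active means percent activation above the mean of all tested compounds plus 3 SD, cut at about 19% in these data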;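 further: higher means more PKAc released from R1A so a rise in polarization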
PKA-R2B act = activators of human PKA-R2B complex. PKA-R2B holoenzyme dissociation, Cy5-IP20 fluorescence polarization; R2B truncated from residue 108, S112A mutant; 0% DMSO only, 100% 113 µM cGMP. 340,000 compounds, 0.079% hits. P22694+P31323. activation, % at 11.4 µM;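 active means activation above a cutoff set at the mean over all compounds plus 3 SD, cut at about 18% in these data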;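 further: higher means more holoenzyme dissociation and a rise in polarization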
Target sequence (P31323 whole entry, looked up, other chains not shown, the tested form may be a part): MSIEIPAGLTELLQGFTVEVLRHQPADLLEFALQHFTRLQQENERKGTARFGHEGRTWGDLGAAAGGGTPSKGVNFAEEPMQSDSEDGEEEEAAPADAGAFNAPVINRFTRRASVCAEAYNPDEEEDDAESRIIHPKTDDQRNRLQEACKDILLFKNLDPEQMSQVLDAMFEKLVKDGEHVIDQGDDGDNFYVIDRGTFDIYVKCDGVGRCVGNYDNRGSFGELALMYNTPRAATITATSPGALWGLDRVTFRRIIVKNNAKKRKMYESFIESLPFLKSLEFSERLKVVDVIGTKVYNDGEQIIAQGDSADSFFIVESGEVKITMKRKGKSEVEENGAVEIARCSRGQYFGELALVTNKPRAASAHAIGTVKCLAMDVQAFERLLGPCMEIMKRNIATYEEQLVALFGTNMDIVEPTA
SR-BI HDL uptake = inhibitors of mouse SR-BI mediated HDL lipid uptake. ldlA[mSR-BI] CHO cells, DiI-HDL uptake fluorescence, 3 h. 320,000 compounds, 0.96% hits. AID 488896. Q61009. inhibition, % at 12.5 µM;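 active means mean replicate inhibition of at least 70% and a set share of replicates each scoring 70 or more; inconclusive means meets just one of the two criteria; inactive means fails both criteria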;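 further: 0% = median of neutral control wells and 100% = median of positive control wells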
DiI quench = counter-screen for SR-BI lipid transfer inhibitors: DiI fluorescence quenchers; shares compounds with SR-BI HDL uptake; cell-free DiI-HDL fluorescence quenching, 30 min; AC50, µM (top dose mostly 35 µM), for the others: at the top dose activity change, negative = quenching; 470 compounds, 20% hits; AID 540326;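 active means quenching, a falling signal, with AC50 below a set limit tied to the top valid dose, actives reach about 32 µM in these data; inconclusive means no clear call, values can overlap the other calls; inactive means rising signal, and the rest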
Starred values were filed as active, the others as inactive; ? = inconclusive; · = no result given. In the library only some 1.4% were active in any assay of this set; here they are far more common.

SMILES | SR-BI uptake up | Vif imaging | PKA-R1A act | PKA-R2B act | SR-BI HDL uptake | DiI quench
Cc1cc(CN(C)C(=O)C2CCC(=O)N(CCc3cccc(F)c3)C2)on1 (centres undefined) | 12 | 12 | -4 | 3 | -12 | -6%
CN(C)/C=N/C(=S)Nc1ccc(Cl)cc1Cl | 1 | 0 | -12 | -1 | -1 | ·
Cc1ccc(-c2sc(-c3ccccc3)nc2CC(=O)Nc2ccccc2F)cc1 | -77 | 0 | -3 | 7 | 77* | 5%
Clc1ccc(Cn2nnc(-c3ccc(N4CCOCC4)cc3)n2)cc1 | -83 | 2 | -5 | -8 | 83* | -6%
COc1ccc2sc(-c3ccc(N(C)C)cc3)c(C#CC(C)(C)O)c2c1 | -103 | -2 | -10 | -3 | 103* | 2.9µM*
COc1ccc(-c2cnn3c(N)c(S(=O)(=O)C(C)(C)C)cnc23)cc1 | -12 | -3 | -5 | -16 | 12 | ·
Cc1ccc(S(=O)(=O)Nc2ccccc2)cc1[N+](=O)[O-] | 7 | -5 | 3 | -1 | -7 | ·
O=C(Nc1ccccc1F)c1ccc2c(c1)CCN2S(=O)(=O)c1ccccc1 | -53 | -6 | -5 | -15 | 53 | -1%
CN(C(=O)c1ccc2c(c1)CCN2S(C)(=O)=O)c1ccccc1 | -20 | 22 | -7 | 0 | 20 | -2%
CN(C(=O)COC(=O)c1c[nH]c(=O)[nH]c1=O)C1CCCCC1 | -79 | 10 | 0 | -1 | 79* | -1%
Cc1cc(N2CCN(C(=O)c3ccco3)CC2)n2ncc(-c3ccccc3)c2n1 | -78 | -10 | -4 | 11 | 78* | -9%
O=C(C[C@@H]1C/C=C\C[C@H](NC(=O)OCC2c3ccccc3-c3ccccc32)C(=O)O[C@H](c2ccccc2)CNC1=O)NCCO | -36 | 4 | -3 | 1 | 36 | -10%
O=C(NCCc1ccc(Cl)cc1)C1CCN(C(=O)c2sccc2-n2cccc2)CC1 | -56 | -17 | 2 | 7 | 56 | ·
CCOc1ccc2c(c1)-c1c(ssc1=S)C(C)(C)N2C(=O)c1ccco1 | -74 | 4 | -1 | -11 | 74* | 31µM*
Cc1cc(C)nc(N2CCCC(C(=O)Nc3cccc(Cl)c3)C2)n1 (centres undefined) | · | 1 | 9 | 1 | · | ·
CN(C(=O)COC(=O)c1c2c(nc3ccccc13)/C(=C/c1cccc([N+](=O)[O-])c1)CCC2)C1CCS(=O)(=O)C1 (centres undefined) | -54 | -5 | 1 | 3 | 54 | -7%
COc1ccc(N(CC(=O)NC2CCCC2)C(=O)Cn2nnc(-c3ccc(OC)c(OC)c3)n2)cc1 | -80 | -3 | -13 | 4 | 80* | -4%
O=C(OCc1ccccc1)N1CCC2CC1c1cc(-c3ccccc3)ccc12 (centres undefined) | 11 | -5 | -3 | 0 | -11 | -1%
O=C(Nc1ccccc1N1CCOCC1)c1cc2c(s1)CCCCC2 | -57 | 8 | -8 | -13 | 57 | ·
N#Cc1ccc(C(=O)N2CCC3CC2c2cc(-c4ccccc4)ccc23)cc1 (centres undefined) | -5 | -5 | -7 | 0 | 5 | -3%
O=C(O)c1ccccc1CSc1nc2ccccc2[nH]1 | 17 | 10 | -4 | 4 | -17 | ·
C1=CC(c2cc3ccccc3o2)OC(CCc2ccccc2)C1 (centres undefined) | -9 | 2 | -3 | -4 | 9 | ·
O=S(=O)(c1ccc(NC(=S)N2CCCCC2CO)cc1)N1CCOCC1 (centres undefined) | · | -7 | -6 | -8 | · | ·
COc1ccccc1NC(=O)c1ccc2nc(-c3ccccc3)c(-c3ccccc3)nc2c1 | -20 | -6 | 1 | 9 | 20 | ·
CS(=O)(=O)N1CCc2cc(C(=O)OCC(=O)c3ccccc3)ccc21 | 6 | · | 1 | -7 | -6 | ·
SMILES | SR-BI uptake up | Vif imaging | PKA-R1A act | PKA-R2B act | SR-BI HDL uptake | DiI quench
O=C(Nc1ccc(N2CCOCC2)cc1)c1cc2c(s1)CCCC2 | -100 | -7 | -10 | -5 | 100* | 16µM*
COc1cc(NC(=O)c2ccco2)c(OC)cc1NC(=O)Nc1ccc(Cl)cc1 | -100 | -8 | -6 | -6 | 100* | 5.1µM*
COc1ccc([N+](=O)[O-])cc1NC(=O)CC(c1ccccc1)c1ccccc1 | -57 | -2 | -3 | -8 | 57 | ·
CNc1cnn(-c2ccc(C)cc2)c(=O)c1Sc1ccc(C)cc1 | -70 | 5 | -3 | 4 | 70* | 1%
CCOc1cc(CNc2ccccc2)cc(Br)c1OCC(=O)NC(C)(C)C | 5 | -7 | -6 | -9 | -5 | ·
COc1ccc(CNC(=O)Nc2nc(C(N)CCc3ccccc3)cs2)cc1 (centres undefined) | · | -2 | · | · | · | ·
N=c1c(-c2nc3ccccc3[nH]2)cc(C(=O)c2cccs2)nn1-c1ccccc1 | -62 | 4 | 12 | 12 | 62 | ·
CCCCCN(C(=O)CCC(=O)OCCOc1cccc(Cl)c1)c1c(N)n(CCCC)c(=O)[nH]c1=O | -35 | 21 | 1 | 11 | 35 | ·
COc1ccc([N+](=O)[O-])cc1COc1cc(C)cc2oc(=O)cc(-c3ccccc3)c12 | -18 | 4 | 7 | 8 | 18 | ·
CC(C)(C)c1ccc(C(=O)NNC(=O)c2ccccc2Br)cc1 | 4 | 1 | -5 | -2 | -4 | ·
O=C(Nc1cccc(Cl)c1)Nc1sccc1-c1nc2ccccc2s1 | -106 | -2 | · | · | 106* | 11%
CC(=O)Nc1nc(-c2ccccc2)nc(-c2ccccc2OC(C)=O)n1 | -75 | 3 | -2 | 2 | ? | 4%
O=C(c1ccc([N+](=O)[O-])cc1)N1CCOC12CCN(c1ncc(C(F)(F)F)cc1Cl)CC2 | 3 | 2 | -8 | -12 | -3 | -19%
CC(CCc1ccccc1)NC(=O)C1CCN(C(=O)c2sccc2-n2cccc2)CC1 (centres undefined) | -88 | 4 | -2 | -4 | 88* | -3%
COc1cc(C(=O)NC2CC3CCCC(C2)N3Cc2ccccc2)cc(OC)c1OC (centres undefined) | · | 2 | -9 | 1 | · | ·
COc1cc2c(cc1NC(=O)CSCC(=O)O)oc1ccccc12 | -1 | · | -4 | -3 | 1 | ·
